Screening results as filed in PubChem BioAssay.
This is a sample that favours compounds with a hit; in the whole collection about 9.8% have one here.
PMI act hi M6P: increases human PMI activity with near-saturating mannose 6-phosphate. AID 1216. coupled PMI enzyme assay, resazurin fluorescence, 20 min; hits give high values; 1 = untreated enzyme, 0 = substrate-free blank. activation factor at 20 µM. P34949. 190,000 compounds, 0.34% hits;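 active = activation factor of 2 or more at 20 µM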
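Test system: human phosphomannose isomerase with PGI, G6PDH, diaphorase coupling enzymes; Amount: PMI at 15 ng/mL final; Reagent: Mannose-6-phosphate 1.0 mM (near-saturating) plus 0.22 mM NADP+; Timing: 20 min, room temperature; Technique: resorufin fluorescence at Ex 544/Em 590 nm; Dosing: 20 µM single dose.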
Rad51 HR inh: blocks human Rad51 in homologous recombination | hRad51 DNA strand exchange, fluorescence dequenching | AID 1385 | inhibition, % at 10 µM | Q06609 | 200,000 compounds, 0.085% hits;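 active = inhibition above 40% at the single screening dose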
Target sequence (Q06609 whole entry, looked up): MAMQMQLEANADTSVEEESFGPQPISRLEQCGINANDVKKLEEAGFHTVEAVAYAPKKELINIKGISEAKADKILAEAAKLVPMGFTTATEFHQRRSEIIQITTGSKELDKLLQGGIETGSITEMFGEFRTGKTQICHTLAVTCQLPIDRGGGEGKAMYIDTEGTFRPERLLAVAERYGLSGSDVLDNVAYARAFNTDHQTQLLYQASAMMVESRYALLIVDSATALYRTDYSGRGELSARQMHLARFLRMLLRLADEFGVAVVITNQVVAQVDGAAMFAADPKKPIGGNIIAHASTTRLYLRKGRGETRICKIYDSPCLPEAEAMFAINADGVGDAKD
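Test system – preformed human Rad51 ssDNA filaments · Reagent – Donor/quencher-labelled 47-bp dsDNA substrate · Incubation – 37 °C 15-min filament assembly, 30-min compound preincubation, 15-min exchange · Signal – FRET fluorescence dequenching, excitation 485 nm, emission 520 nm · Read-out – percent inhibition from fluorescence, normalised to plate control and blank means · Benchmarks – plate control and blank wells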
Calpain2 inh: inhibitors of pig calpain II; purified calpain II, fluorogenic peptide substrate, 30 min; inhibition, % at 16 µM; 220,000 compounds, 0.37% hits;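 active = inhibition above about 50%, limit read from the data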
Lmaj promast: reduces viability of Leishmania major promastigotes; resazurin fluorescence viability; inhibition, % at 10 µM; 200,000 compounds, 9% hits; in the data active = inhibition above about 50%;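 note: promastigotes grown with compound for 44 hours at 28 °C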
WT yeast gro inh: growth inhibition of WT yeast, mitochondrial fusion screen; 190,000 compounds, 2.1% hits; mitochondrial fusion phenotypic screen, WT strain; inhibition, % at 10 µM; in the data active = inhibition above about 58%; tested in S. cerevisiae
PMI activator: phosphomannose isomerase (human) activation. P34949. purified human PMI, coupled resazurin fluorescence, 20 min; hits give high values; 1 = vehicle control, 0 substrate-free wells. activation factor at 20 µM. 190,000 compounds, 0.005% hits;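 active = activation factor of 2 or more at 20 µM, relative to plate controls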
Each line names hits and unclear results; the compound was inactive in the other large screens.

Cc1ccccc1OCCCn1c(CO)nc2ccccc21	none
Cc1ccccc1-n1nc(C)c2cc(C(=O)NCc3cccnc3)sc21	Lmaj promast 69.2
Cc1c(-c2ccccc2)nc2ccccc2c1C(=O)NCc1cccs1	none
CCOC(=O)N1CCN(C(=S)NC(=O)c2ccc(F)c(F)c2)CC1	none
NNc1nc2c(F)cccc2s1	none
CN(C)CCCN(C(=O)COc1ccccc1)c1nc2ccc(Cl)cc2s1	none
COC(=O)c1ccc(Oc2cc(C)nc(-n3nc(C)cc3C)n2)cc1	WT yeast gro inh 70
CC(=O)Nc1ccc(SCC(=O)c2cc(C)n(CC(F)(F)F)c2C)cc1	Lmaj promast 61
Cc1ccccc1NC(=O)/C(=C/c1ccccc1)c1ccccc1	none
CC1(C)C2CC=C(/C=N/NC(=O)c3ccc(O)cc3)C1C2 (stereo not drawn)	Lmaj promast 94
CCc1ccc(OC2=NS(=O)(=O)c3ccccc32)cc1	none
OC1CCCN(Cc2c3ccccc3cc3ccccc23)C1 (stereo not drawn)	Lmaj promast 77.7
CCOC(=O)c1c(NC(=S)NCC2CCCO2)sc(C)c1C (stereo not drawn)	none
N#Cc1ccc(S(=O)(=O)N2CCc3[nH]c4ccc(F)cc4c3C2)cc1	none (no result: PMI act hi M6P, Rad51 HR inh, Lmaj promast, WT yeast gro inh, PMI activator)
CC1CCCC(NC(=S)NC(=O)c2ccccc2Br)C1C (stereo not drawn)	WT yeast gro inh 63
COc1ccc(/C=C/C(=O)c2ccc(O)cc2)cc1	none
COc1cccc(C=Nc2cccc3c(=O)[nH][nH]c(=O)c23)c1O	none
COc1cccc(/C(N)=N/OC(=O)Cc2ccccc2[N+](=O)[O-])c1	none
CCCCOc1ccc(NC(=O)Nc2nnc(C)s2)cc1	none (no result: PMI act hi M6P, Lmaj promast, WT yeast gro inh, PMI activator)
O=C1OC(C(=O)NCc2ccccc2)Cc2ccccc21 (stereo not drawn)	none
Cc1ccc(Cn2ccc(=O)c(OCc3c(Cl)cccc3Cl)c2C)cc1	Lmaj promast 97, WT yeast gro inh 77
O=C(/C=C/c1ccccc1)Nc1cc(S(=O)(=O)N2CCOCC2)ccc1N1CCCC1	none
COc1ccc(OCCCC(=O)NCCc2ccc(OC)c(OC)c2)cc1	none
Cc1ccc(NC(=S)NCc2ccc3[nH]c4c(c3c2)CCCC4)cc1	WT yeast gro inh 72.7
O=C(O)/C(=C\C(=O)c1ccccc1)Nc1ccccc1	none (no result: PMI act hi M6P, Lmaj promast, WT yeast gro inh, PMI activator)
COc1ccc(-c2[nH]c(-c3cc(OC)c4c(c3)OCO4)nc2-c2ccccc2)cc1	Lmaj promast 89, WT yeast gro inh 63
COc1ccc(N=C2SC(CC(=O)Nc3ccc(F)cc3)C(=O)N2Cc2ccco2)cc1 (stereo not drawn)	none
O=C(N/C(=C/C=C/c1ccccc1)C(=O)N1CCOCC1)c1ccccc1Br	none
Cc1cc2ncn(/N=C/c3cccnc3)c2cc1C	WT yeast gro inh 61
CCOc1cc(CNn2cn[nH]c2=S)cc(Cl)c1OCc1ccccc1F	WT yeast gro inh 69
Cc1ccc(NC(=S)NCCc2c[nH]c3ccccc23)cc1	none
Nc1ccc(S(=O)(=O)NNC(=O)C(=O)NNc2ccccc2)cc1	PMI act hi M6P 2.3, Lmaj promast 87
